Results published in ChEMBL document CHEMBL5705905, “Pharmacological targeting of kinases MST1 and MST2 augments tissue repair and regeneration” (Sci Transl Med, 2016).
Activity calls are given as the source filed them. The calls are words filed in the database; no cut-off is given here.

How the values were obtained:
[1] = target: 5'-AMP-activated protein kinase catalytic subunit alpha-1 (Homo sapiens) (UniProt Q13131); experiment: Inhibition of AMPK-alpha1 (unknown origin) assessed as remaining activity at 1 uM by Kinome scan method relative to control
Chain of 5'-AMP-activated protein kinase catalytic subunit alpha-1 (Homo sapiens) (Q13131 whole entry, looked up): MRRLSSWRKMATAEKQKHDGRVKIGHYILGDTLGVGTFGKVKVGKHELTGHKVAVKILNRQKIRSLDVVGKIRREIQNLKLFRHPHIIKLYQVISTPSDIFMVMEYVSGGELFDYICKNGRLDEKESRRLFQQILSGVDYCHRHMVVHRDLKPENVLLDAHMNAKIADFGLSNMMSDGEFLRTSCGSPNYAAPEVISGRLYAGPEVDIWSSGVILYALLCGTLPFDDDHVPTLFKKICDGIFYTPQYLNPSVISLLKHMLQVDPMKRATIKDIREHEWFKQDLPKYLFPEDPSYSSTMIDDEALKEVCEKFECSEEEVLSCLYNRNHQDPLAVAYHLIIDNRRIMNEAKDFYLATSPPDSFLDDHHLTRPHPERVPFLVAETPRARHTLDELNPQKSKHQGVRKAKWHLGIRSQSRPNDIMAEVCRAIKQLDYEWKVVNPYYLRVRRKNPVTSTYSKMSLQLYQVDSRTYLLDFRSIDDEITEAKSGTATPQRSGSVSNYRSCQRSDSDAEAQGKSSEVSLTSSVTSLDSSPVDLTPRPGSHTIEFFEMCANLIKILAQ
In short: (§1)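 Active-site-dependent competition-binding (KINOMEscan) panel of 468 kinases, test compound at 1 μM (from a 10 mM DMSO stock). Read-out is ctrl% = (test signal − positive control signal)/(negative control signal − positive control signal) × 100. DMSO is the negative control (100%) and a control compound is the positive control (0%). Lower ctrl% means tighter binding.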

[2] = target: NUAK family SNF1-like kinase 2 (Homo sapiens) (UniProt Q9H093); experiment: Inhibition of SNARK (unknown origin) assessed as remaining activity at 1 uM by Kinome scan method relative to control
Chain of NUAK family SNF1-like kinase 2 (Homo sapiens) (Q9H093 whole entry, canonical isoform): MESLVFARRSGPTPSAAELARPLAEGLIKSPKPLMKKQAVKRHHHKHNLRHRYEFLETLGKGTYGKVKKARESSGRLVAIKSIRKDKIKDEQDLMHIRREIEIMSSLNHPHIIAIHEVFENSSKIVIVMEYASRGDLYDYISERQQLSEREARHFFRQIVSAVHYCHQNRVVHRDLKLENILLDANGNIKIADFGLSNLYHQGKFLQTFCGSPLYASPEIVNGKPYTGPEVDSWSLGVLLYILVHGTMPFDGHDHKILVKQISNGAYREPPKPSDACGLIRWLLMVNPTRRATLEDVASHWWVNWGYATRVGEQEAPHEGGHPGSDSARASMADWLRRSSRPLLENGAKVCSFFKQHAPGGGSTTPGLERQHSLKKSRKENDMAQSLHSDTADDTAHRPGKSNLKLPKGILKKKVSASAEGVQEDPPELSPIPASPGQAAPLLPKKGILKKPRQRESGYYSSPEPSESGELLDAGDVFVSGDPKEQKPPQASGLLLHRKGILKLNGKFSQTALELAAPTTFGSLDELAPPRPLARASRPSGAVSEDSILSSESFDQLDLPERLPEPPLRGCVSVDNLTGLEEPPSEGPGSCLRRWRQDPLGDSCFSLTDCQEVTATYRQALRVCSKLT

[3] = test system: Phosphatidylinositol 4,5-bisphosphate 3-kinase catalytic subunit alpha isoform (Homo sapiens), P42336 [M1043I]; experiment: Inhibition of PIK3CA M1043I mutant (unknown origin) assessed as remaining activity at 1 uM by Kinome scan method relative to control
[4] = target: Ephrin type-A receptor 8 (Homo sapiens) (UniProt P29322); experiment: Inhibition of EPHA8 (unknown origin) assessed as remaining activity at 1 uM by Kinome scan method relative to control
[5] = target: Platelet-derived growth factor receptor alpha (Homo sapiens) (UniProt P16234); experiment: Inhibition of PDGFRalpha (unknown origin) assessed as remaining activity at 1 uM by Kinome scan method relative to control
Chain of Platelet-derived growth factor receptor alpha (Homo sapiens) (P16234 whole entry): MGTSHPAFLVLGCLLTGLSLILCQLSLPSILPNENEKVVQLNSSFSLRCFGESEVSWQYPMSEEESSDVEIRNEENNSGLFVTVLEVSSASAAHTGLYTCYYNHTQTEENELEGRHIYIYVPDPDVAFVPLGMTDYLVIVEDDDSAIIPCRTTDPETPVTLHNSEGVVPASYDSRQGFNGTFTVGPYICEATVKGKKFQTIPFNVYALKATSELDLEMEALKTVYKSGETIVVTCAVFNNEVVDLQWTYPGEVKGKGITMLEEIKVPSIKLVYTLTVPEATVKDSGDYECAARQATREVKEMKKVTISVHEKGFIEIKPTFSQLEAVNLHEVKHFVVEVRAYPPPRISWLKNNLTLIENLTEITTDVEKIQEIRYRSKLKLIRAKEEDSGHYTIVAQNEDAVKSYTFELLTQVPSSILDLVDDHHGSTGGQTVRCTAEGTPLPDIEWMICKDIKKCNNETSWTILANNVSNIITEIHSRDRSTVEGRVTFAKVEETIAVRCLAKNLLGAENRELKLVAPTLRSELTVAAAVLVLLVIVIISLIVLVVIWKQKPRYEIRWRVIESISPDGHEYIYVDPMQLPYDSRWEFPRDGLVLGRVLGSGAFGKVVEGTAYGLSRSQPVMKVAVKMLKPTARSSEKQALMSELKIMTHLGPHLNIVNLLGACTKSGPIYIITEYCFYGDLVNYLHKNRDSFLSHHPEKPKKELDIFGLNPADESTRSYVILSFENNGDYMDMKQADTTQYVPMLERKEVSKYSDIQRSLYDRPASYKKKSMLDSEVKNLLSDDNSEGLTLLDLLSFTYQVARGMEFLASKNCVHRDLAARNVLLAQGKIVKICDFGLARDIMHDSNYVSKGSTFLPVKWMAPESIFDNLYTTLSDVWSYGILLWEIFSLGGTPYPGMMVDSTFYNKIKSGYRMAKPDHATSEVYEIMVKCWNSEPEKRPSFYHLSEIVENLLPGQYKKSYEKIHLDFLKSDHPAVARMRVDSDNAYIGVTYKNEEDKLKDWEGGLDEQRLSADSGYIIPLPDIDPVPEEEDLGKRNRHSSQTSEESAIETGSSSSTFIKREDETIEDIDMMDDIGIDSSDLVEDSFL
In short: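 KINOMEscan active-site competition binding assay at 1 μM against 468 kinases. Ctrl% = (test − positive control)/(negative control DMSO − positive control) × 100; lower values mean tighter binding.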

[6] = target: Testis-specific serine/threonine-protein kinase 3 (Homo sapiens) (UniProt Q96PN8); experiment: Inhibition of TSSK3 (unknown origin) assessed as remaining activity at 1 uM by Kinome scan method relative to control
Chain of Testis-specific serine/threonine-protein kinase 3 (Homo sapiens) (Q96PN8 whole entry): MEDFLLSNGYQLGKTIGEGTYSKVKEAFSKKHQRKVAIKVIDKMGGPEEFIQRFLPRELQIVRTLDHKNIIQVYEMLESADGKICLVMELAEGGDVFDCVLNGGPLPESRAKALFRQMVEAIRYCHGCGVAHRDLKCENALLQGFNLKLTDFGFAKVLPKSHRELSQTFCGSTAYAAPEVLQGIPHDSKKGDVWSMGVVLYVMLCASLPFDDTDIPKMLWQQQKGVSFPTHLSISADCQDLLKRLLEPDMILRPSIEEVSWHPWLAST

[7] = target: Cyclin-dependent kinase 19 (Homo sapiens) (UniProt Q9BWU1); experiment: Inhibition of CDK11 (unknown origin) assessed as remaining activity at 1 uM by Kinome scan method relative to control
In short: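 KINOMEscan active-site-dependent competition-binding panel of 468 kinases, compound at 1 μM from a DMSO stock. Result reported as ctrl% = (test signal − positive control signal)/(negative control signal − positive control signal) × 100. The negative control is DMSO (100%) and the positive control is a control compound (0%). Lower ctrl% means tighter binding.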

[8] = test system: HepG2; experiment: Induction of apoptosis in human HepG2 cells assessed as viable cells at 3 uM by annexinV staining (Rvb =95.0 %); format: functional; settings: read-out: Activity
[9] = target: Ribosomal protein S6 kinase alpha-3 (Homo sapiens) (UniProt P51812); experiment: Inhibition of N-terminal kinase domain RSK2 (unknown origin) assessed as remaining activity at 1 uM by Kinome scan method relative to control
[10] = target: T1, Serine/threonine-protein kinase 4 (Homo sapiens, UniProt Q13043)
T1 sequence (Q13043 whole entry): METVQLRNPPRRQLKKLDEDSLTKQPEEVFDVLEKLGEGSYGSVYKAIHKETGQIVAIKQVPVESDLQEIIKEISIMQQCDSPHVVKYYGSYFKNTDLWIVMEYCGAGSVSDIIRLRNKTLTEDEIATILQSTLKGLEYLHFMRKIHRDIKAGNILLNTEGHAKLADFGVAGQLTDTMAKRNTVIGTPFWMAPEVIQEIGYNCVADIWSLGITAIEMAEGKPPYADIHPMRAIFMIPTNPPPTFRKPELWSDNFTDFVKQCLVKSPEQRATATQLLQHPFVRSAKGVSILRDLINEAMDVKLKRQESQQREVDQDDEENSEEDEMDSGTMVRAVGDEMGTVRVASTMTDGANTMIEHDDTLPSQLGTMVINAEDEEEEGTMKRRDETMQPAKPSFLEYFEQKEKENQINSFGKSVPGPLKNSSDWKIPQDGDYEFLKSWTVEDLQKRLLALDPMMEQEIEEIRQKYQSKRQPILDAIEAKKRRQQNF

[11] = target: Mitogen-activated protein kinase kinase kinase 2 (Homo sapiens) (UniProt Q9Y2U5); experiment: Inhibition of MAP3K2 (unknown origin) assessed as remaining activity at 1 uM by Kinome scan method relative to control
[12] = test system: Mus musculus; experiment: Protection against duct ligation-induced mouse assessed as low level in collagen deposition at 1 mg/kg, ip administration daily for 10 days by Sirius Red staining; format: functional, organism-based; settings: Liver, time 10.0 day
[13] = test system: Receptor-type tyrosine-protein kinase FLT3 (Homo sapiens), P36888 [K663Q]; experiment: Inhibition of FLT3 K663Q mutant (unknown origin) assessed as remaining activity at 1 uM by Kinome scan method relative to control
[14] = target: Leucine-rich repeat serine/threonine-protein kinase 2 (Homo sapiens) (UniProt Q5S007); experiment: Inhibition of LRRK2 (unknown origin) assessed as remaining activity at 1 uM by Kinome scan method relative to control
[15] = target: Serine/threonine-protein kinase ULK2 (Homo sapiens, UniProt Q8IYT8); experiment: Inhibition of ULK2 (unknown origin) in presence of ATP by enzymatic assay
Chain of Serine/threonine-protein kinase ULK2 (Q8IYT8 whole entry): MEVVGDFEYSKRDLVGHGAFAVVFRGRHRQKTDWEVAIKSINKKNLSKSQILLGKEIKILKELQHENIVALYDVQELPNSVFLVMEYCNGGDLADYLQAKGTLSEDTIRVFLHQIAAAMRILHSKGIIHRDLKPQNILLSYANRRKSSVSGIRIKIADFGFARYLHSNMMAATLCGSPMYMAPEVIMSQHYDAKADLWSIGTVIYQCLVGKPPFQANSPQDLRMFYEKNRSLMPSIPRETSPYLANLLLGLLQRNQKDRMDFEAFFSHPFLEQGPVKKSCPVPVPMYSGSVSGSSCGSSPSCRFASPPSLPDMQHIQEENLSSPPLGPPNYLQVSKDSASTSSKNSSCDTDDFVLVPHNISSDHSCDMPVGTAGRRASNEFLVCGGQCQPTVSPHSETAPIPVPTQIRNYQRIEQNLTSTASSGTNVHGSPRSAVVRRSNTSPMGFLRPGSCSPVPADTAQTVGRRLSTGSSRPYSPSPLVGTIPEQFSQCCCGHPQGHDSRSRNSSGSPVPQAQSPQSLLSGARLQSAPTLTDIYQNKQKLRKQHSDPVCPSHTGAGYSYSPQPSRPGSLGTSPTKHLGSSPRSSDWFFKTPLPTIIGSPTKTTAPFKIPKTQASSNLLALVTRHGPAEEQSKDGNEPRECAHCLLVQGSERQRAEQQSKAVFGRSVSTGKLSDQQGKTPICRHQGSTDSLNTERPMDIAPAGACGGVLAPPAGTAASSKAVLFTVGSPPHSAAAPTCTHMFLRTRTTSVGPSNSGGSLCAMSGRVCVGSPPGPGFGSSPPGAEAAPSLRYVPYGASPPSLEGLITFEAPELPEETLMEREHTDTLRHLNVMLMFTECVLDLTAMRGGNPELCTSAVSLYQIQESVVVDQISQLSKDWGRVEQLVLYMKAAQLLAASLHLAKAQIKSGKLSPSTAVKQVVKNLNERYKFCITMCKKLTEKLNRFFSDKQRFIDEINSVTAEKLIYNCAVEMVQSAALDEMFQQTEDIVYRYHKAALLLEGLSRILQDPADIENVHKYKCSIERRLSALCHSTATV

[16] = target: Protein-tyrosine kinase 6 (Homo sapiens) (UniProt Q13882); experiment: Inhibition of BRK (unknown origin) assessed as remaining activity at 1 uM by Kinome scan method relative to control; in short: as §1
Chain of Protein-tyrosine kinase 6 (Homo sapiens) (Q13882 whole entry, looked up): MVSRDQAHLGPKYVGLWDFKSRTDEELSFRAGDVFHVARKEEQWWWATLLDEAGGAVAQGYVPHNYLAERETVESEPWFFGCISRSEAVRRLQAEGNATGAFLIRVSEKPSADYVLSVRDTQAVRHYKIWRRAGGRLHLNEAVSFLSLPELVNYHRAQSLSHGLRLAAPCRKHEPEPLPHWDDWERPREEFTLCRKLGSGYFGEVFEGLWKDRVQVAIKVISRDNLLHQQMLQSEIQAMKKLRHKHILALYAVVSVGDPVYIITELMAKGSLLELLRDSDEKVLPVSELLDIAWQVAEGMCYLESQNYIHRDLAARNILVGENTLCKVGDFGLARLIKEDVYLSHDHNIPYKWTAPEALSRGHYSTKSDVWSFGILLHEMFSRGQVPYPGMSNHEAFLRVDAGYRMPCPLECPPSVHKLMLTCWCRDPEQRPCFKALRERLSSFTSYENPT

[17] = test system: Mus musculus; experiment: Anti-colitis activity against DSS-induced mouse assessed as high Ki67-positive proliferating cells at 1 mg/kg, ip administrated daily for 8 days by IHC staining; format: functional, organism-based; settings: Colon, time 8.0 day
In short: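 Wild-type mice received oral DSS for 7 days with vehicle or 1 mg/kg daily. Colon sections were stained by IHC for YAP, BrdU and Ki67, and positive cells were quantified per animal. Means ± SD, n = 10, Student's t test.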

[18] = test system: Phosphatidylinositol 4,5-bisphosphate 3-kinase catalytic subunit alpha isoform (Homo sapiens), P42336 [H1047Y]; experiment: Inhibition of PIK3CA H1047Y mutant (unknown origin) assessed as remaining activity at 1 uM by Kinome scan method relative to control
[19] = target: Epidermal growth factor receptor (Homo sapiens) (UniProt P00533); experiment: Inhibition of EGFR (unknown origin) assessed as remaining activity at 1 uM by Kinome scan method relative to control
[20] = target: Serine/threonine-protein kinase Nek9 (Homo sapiens) (UniProt Q8TD19); experiment: Inhibition of NEK9 (unknown origin) assessed as remaining activity at 1 uM by Kinome scan method relative to control
Chain of Serine/threonine-protein kinase Nek9 (Homo sapiens) (Q8TD19 whole entry): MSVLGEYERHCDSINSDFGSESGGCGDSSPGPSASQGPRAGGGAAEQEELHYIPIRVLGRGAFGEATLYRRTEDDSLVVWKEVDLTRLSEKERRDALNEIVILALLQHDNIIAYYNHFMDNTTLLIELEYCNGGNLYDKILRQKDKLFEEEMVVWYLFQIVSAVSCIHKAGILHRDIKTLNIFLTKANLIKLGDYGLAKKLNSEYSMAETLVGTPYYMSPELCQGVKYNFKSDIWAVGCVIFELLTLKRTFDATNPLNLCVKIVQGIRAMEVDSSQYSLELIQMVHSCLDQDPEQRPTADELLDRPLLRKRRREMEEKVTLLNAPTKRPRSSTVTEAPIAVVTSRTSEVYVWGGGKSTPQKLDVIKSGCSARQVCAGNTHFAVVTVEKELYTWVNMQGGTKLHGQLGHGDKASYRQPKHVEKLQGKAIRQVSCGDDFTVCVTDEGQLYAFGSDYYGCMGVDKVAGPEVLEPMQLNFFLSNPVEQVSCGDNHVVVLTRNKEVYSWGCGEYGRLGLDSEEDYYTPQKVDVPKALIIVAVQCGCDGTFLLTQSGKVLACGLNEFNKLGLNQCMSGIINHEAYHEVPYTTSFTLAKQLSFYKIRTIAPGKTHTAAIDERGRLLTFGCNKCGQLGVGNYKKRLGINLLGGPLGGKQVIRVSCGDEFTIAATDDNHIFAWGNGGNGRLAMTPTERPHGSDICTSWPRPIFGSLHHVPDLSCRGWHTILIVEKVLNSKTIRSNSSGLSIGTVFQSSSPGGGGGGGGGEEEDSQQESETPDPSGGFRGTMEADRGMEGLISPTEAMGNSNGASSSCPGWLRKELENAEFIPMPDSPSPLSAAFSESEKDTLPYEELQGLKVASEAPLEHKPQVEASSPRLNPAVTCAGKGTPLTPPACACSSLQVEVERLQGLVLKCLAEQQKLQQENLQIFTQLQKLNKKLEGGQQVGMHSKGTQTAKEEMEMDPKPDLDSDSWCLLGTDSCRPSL

[21] = test system: Mus musculus; experiment: Protection against APAP induced liver injury in mouse assessed as increase in survival rate at 1 mg/kg, ip administered at 2.5 hrs in the presence of NAC […]; format: functional
In short: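 Wild-type mice given oral APAP 400 mg/kg, then i.p. vehicle, NAC 250 mg/kg, 1 mg/kg test agent, or NAC plus test agent at 1.5 or 2.5 h. Mortality was tracked with n = 10–11 per group, Mantel-Cox test. Separately, TUNEL was done on liver after 200 mg/kg APAP with treatment at 2.5 h.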

Work on `CN1C(=O)c2sccc2N(C)c2nc(Nc3ccc(S(N)(=O)=O)cc3)ncc21` yielded an Activity [1] of 100%, an Activity [2] of 12% and an Activity [3] of 77%. For the same compound, the Activity [4] was 100%, the Activity [5] was 89% and the Activity [6] was 93%. The Activity [7] was 95%, the viability at 3 µM [8] was 95% and the Activity [9] was 76%. The IC50 [10] was 0.0707 µM, the Activity [11] was 2.6% and the Activity [12] was “Active”. The Activity [13] was 87%, the Activity [14] was 37% and the IC50 [15] was 0.0415 µM. The Activity [16] was 100%, the Activity [17] was “Active” and the Activity [18] was 57%. The Activity [19] was 100%, the Activity [20] was 94% and the Activity [21] was about 40%.
